Laboratory results: ChEMBL document CHEMBL4371095, “Triazole-Based Inhibitors of the Wnt/β-Catenin Signaling Pathway Improve Glucose and Lipid Metabolisms in Diet-Induced Obese Mice” (J Med Chem, 2019)
Active and inactive are the calls of the source. The rule behind the calls is not given here.

Legend:
Mus musculus [1] = assay: Effect on hepatic FGF21 mRNA level in normal chow diet fed C57BL/6J mouse at 40 mg/kg, ip administered every 2 days for 11 weeks by qPCR analysis; assay type: ADME, organism-based; conditions: in vivo
Outline: (§1)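 Male mice, 8 weeks old, kept on normal chow throughout and dosed i.p. every 2 days in corn oil vehicle for 11 weeks. Body weight gain, liver/body weight ratio, and liver mRNA of the indicated genes were measured at sacrifice; mean ± SEM, n = 5 per group where stated.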

HEK293 [2] = assay: Inhibition of 25 to 50 mM LiCl activated Wnt/beta-catenin signaling (unknown origin) expressed in HEK293 cells harboring TCF/LEF-responsive luciferase at 0.1 uM preincubated with cells followed by LiCl addition and measured after 24 hrs by luciferase reporter gene assay; assay type: cell-based; conditions: Homo sapiens
Mus musculus [3] = assay: Effect on hepatic SCD1 mRNA level in normal chow diet fed C57BL/6J mouse at 40 mg/kg, ip administered every 2 days for 11 weeks by qPCR analysis; assay type: ADME, organism-based; conditions: in vivo; outline: as §1
HEK293 [4] = assay: Inhibition of Wnt/beta-catenin signaling (unknown origin) expressed in GSK3beta knock down HEK293 cells harboring TCF/LEF-responsive luciferase assessed as luminescence at 20 nM measured after 24 hrs by luciferase reporter gene assay relative to control; assay type: cell-based; parameters: scale not given: the % may be the effect or the level left; conditions: Homo sapiens
Outline: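 HEK293 cells were transfected with siRNA against GSK3β, Axin or CK1α using RNAiMAX for 36 h. Cells were then treated with or without compound at 20 nM for 24 h, and TCF/LEF luciferase reporter activity was read.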

HEK293 [5] = assay: Growth inhibition of HEK293 cells harboring Wnt after 24 hrs by CellTiter-Fluor assay; assay type: cell-based; conditions: human, hek293, 24 h
Outline: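 HEK293 cells stably carrying the TOPFlash reporter were plated at 2000/well in DMEM with 10% FBS and incubated overnight. Compound was added with recombinant human Wnt-3a, then incubated 24 h at 37 °C. CellTiter-Fluor reagent was added and fluorescence read after 30 min at 37 °C.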

[6] = Toxicity in normal chow diet fed C57BL/6J mouse assessed as serum triglyceride level at 40 mg/kg, ip administered every 2 days for 11 weeks (reference value: 69 +/- 2.5 mg/dl); assay type: organism-based; conditions: in vivo
Mus musculus [7] = assay: Decrease in hepatic PEPCK mRNA level in high fat diet fed C57BL/6J mouse at 40 mg/kg, ip administered every 2 days for 11 weeks by qPCR analysis; assay type: functional, organism-based
Outline: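 Male mice, 8 weeks old, fed a 45% kcal fat diet for 6 weeks, then dosed i.p. every 2 days in corn oil vehicle for 11 weeks. Liver mRNA of the indicated genes was quantified at sacrifice; mean ± SEM, n = 5 per group.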

[8] = Oral bioavailability in mouse at 10 mg/kg administered as single dose by LC-MS analysis; assay type: ADME, organism-based; conditions: in vivo
Mus musculus [9] = assay: Effect on hepatic FASN mRNA level in normal chow diet fed C57BL/6J mouse at 40 mg/kg, ip administered every 2 days for 11 weeks by qPCR analysis; assay type: ADME, organism-based; conditions: in vivo; outline: as §1
HEK293 [10] = assay: Inhibition of Wnt/beta-catenin/Axin signaling (unknown origin) expressed in HEK293 cells assessed as decrease in Axin2 mRNA level after 48 hrs by qPCR analysis; assay type: cell-based; conditions: Homo sapiens
Outline: (§2)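 HEK293 cells were treated with compound for 48 h, harvested in TRIzol, and Wnt target gene mRNA was quantified by qPCR.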

[11] = Toxicity in high fat diet fed mouse up to 200 mg/kg, ip by LC-MS analysis; assay type: organism-based; conditions: in vivo
[12] = Cmax in mouse at 10 mg/kg, po administered as single dose by LC-MS analysis; assay type: ADME, organism-based; parameters: dose 10 mg/kg, route oral; conditions: in vivo
Outline: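 Compound was dissolved at 1 mg/ml in 10% Kolliphor EL and 10% polyethylene glycol in saline. Ten mice were split into intravenous and oral groups and given a single 10 mg/kg dose. Tail-vein blood was sampled at several time points and analysed by LC/MS/MS.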

[13] = Toxicity in high fat diet fed C57BL/6J mouse assessed as serum BUN level at 40 mg/kg, ip administered every 2 days for 11 weeks (reference value: 17.3 +/- 0.5 mg/dl); assay type: organism-based; conditions: in vivo
[14] = Inhibition of LiCl activated Wnt/beta-catenin signaling (unknown origin) expressed in HEK293 cells harboring TCF/LEF-responsive luciferase preincubated with cells followed by LiCl addition and measured after 24 hrs by luciferase reporter gene assay; assay type: cell-based; conditions: Homo sapiens
Outline: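 HEK293 cells carrying the TCF/LEF TOPFlash firefly luciferase reporter were stimulated with LiCl and treated with compound for 24 h. Luminescence was read, and IC50 was fitted from concentration–response data; mean ± S.D., n = 4.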

Axin-1 (Homo sapiens) = Axin-1 (Homo sapiens) (UniProt O15169); assay: Stabilization of Axin1 in human HuH7 cells assessed as decrease in lipid accumulation at 5 uM after 36 hrs by nile red staining based fluorescence microscopic method; assay type: cell-based
Outline: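 Huh7 cells on collagen I-coated coverslips were treated with 5 μM compound for 36 h, then with 200 μM sodium oleate for a further 12–16 h. Cells were stained with 1 μM Nile red in HBSS for 10 min at 37 °C in the dark and imaged by fluorescence microscopy at 552/636 nm.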

[15] = Inhibition of Wnt3a activated Wnt/beta-catenin signaling (unknown origin) expressed in HEK293 cells harboring TCF/LEF-responsive luciferase preincubated with cells followed by Wnt3a addition and measured after 24 hrs by luciferase reporter gene assay; assay type: cell-based; conditions: Homo sapiens
Outline: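 HEK293 cells stably carrying TOPFlash/GFP were plated at 2000/well in DMEM with 10% FBS and kept overnight at 37 °C. Compound was pin-transferred, then recombinant human Wnt-3a was added (200 ng/mL working stock). After 24 h at 37 °C, ONE-Glo luminescence was read after 30 min. IC50 is mean ± SE from three independent experiments.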

Mus musculus [16] = species on record: Mus musculus; assay: Inhibition of Wnt/beta-catenin/Axin signaling in mouse hepatocytes assessed as decrease in G6PASE mRNA level at 5 uM by qPCR analysis; assay type: cell-based
Outline: (§3)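 Normal mouse hepatocytes were treated with 5 μM compound, and lipogenic and gluconeogenic gene mRNA was measured by qPCR; mean ± S.D. of triplicates.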

HEK293 [17] = assay: Inhibition of Wnt/beta-catenin/Axin signaling (unknown origin) expressed in HEK293 cells assessed as decrease in CycD1 mRNA level after 48 hrs by qPCR analysis; assay type: cell-based; conditions: Homo sapiens; outline: as §2
[18] = target: Glycogen synthase kinase-3 beta (Homo sapiens, UniProt P49841); assay: Binding affinity to recombinant full length human N-terminal GST-tagged GSK3beta expressed in sf9 cells by SPR analysis
Outline: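 Recombinant GST-tagged human GSK3β. Binding was measured by surface plasmon resonance at a biosensor core facility, and K_D was determined.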

HEK293 [19] = assay: Inhibition of LiCl-activated Wnt/beta-catenin/Axin signaling (unknown origin) expressed in HEK293 cells assessed as degradation of beta-catenin by measuring decrease in beta-catenin protein expression after 24 hrs by Western blot method; assay type: cell-based; conditions: Homo sapiens
Outline: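 HEK293 cells were treated with compound in the presence of lithium chloride for 24 h. Lysis buffer contained 10 mM HEPES, 100 μM EDTA, 10 mM KCl, 0.5% NP40 and inhibitors. Protein was quantified by BCA, resolved on 10% SDS-PAGE, and immunoblotted for β-catenin.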

Mus musculus [20] = species on record: Mus musculus; assay: Inhibition of Wnt/beta-catenin/Axin signaling in mouse hepatocytes assessed as decrease in FASN mRNA level at 5 uM by qPCR analysis; assay type: cell-based; outline: as §3

Sequence of Glycogen synthase kinase-3 beta (P49841 whole entry): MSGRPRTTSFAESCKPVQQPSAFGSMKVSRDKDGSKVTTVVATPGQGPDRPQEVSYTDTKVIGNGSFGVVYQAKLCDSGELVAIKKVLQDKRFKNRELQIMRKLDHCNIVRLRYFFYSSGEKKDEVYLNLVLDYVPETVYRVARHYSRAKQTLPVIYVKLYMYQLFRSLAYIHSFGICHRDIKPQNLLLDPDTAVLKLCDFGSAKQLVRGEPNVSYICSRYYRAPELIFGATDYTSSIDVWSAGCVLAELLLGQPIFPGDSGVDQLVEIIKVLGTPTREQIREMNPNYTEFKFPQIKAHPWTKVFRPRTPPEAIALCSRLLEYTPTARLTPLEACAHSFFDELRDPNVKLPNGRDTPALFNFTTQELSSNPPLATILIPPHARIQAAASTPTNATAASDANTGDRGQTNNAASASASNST
Sequence of Axin-1 (Homo sapiens) (O15169 whole entry): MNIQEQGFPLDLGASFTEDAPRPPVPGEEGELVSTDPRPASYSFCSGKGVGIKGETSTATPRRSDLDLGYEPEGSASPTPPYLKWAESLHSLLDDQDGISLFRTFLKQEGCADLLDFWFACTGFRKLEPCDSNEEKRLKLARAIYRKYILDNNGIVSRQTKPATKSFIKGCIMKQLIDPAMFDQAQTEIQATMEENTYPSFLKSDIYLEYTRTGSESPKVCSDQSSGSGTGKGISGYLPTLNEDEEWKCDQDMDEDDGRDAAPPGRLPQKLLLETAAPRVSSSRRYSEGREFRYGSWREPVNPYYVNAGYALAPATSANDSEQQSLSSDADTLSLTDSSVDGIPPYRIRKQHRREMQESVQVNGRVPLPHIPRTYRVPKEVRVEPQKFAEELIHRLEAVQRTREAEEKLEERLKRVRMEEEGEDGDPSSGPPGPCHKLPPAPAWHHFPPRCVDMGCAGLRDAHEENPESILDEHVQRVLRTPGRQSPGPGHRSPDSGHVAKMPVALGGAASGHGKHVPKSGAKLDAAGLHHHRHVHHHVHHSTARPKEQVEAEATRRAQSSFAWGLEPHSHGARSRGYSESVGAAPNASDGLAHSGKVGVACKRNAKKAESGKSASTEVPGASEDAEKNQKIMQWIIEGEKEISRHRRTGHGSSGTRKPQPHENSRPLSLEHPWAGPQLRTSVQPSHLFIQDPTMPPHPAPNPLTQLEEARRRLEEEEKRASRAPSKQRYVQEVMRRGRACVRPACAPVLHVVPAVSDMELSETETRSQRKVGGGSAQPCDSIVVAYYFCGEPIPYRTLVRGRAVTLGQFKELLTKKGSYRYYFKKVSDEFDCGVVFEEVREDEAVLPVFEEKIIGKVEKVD

bioavailability [8]: 21%
Cmax [12]: 2.2 µg/mL
IC50 [14]: 6 nM
Activity (Axin-1 (Homo sapiens)): Active
IC50 [15]: 4.1 nM
inhibition (Mus musculus [16]): Active
Kd [18]: 4300 nM
Structure (SMILES): Cc1ccccc1-n1nnc(C(=O)Nc2ccc3ccccc3n2)c1C
Activity (Mus musculus [1]): Non-Toxic
inhibition (HEK293 [2]): Active
Activity (Mus musculus [3]): Non-Toxic
Activity (HEK293 [4]): 69%
growth inhibition (GI) (HEK293 [5]): Non-Toxic
Activity [6]: 55 mg/dL
Activity (Mus musculus [7]): Active
Activity (Mus musculus [9]): Non-Toxic
inhibition (HEK293 [10]): Active
Activity [11]: Non-Toxic
Activity [13]: 14.8 mg/dL
inhibition (HEK293 [17]): Active
inhibition (HEK293 [19]): Active
inhibition (Mus musculus [20]): Active
